pIC50: −log10 of the molar value. Calls of active or inactive are those of the source. The rule behind the calls is not given here.
Columns and labels:
[1] = Cytotoxicity against BALB/c mouse splenocytes assessed as cell viability after 24 hrs by [3H]thymidine incorporation assay; type: cell-based, Splenocyte; conditions: for MNTC at 24 h: read-out: MNCC
Method in brief: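 Splenocytes from BALB/c mice seeded at 5 × 10⁶ cells/well. DMSO stocks serially diluted in RPMI-1640 (final DMSO 1%), triplicate wells. 24 h at 37 °C, 5% CO₂ with […] ³H-thymidine; cells harvested, % ³H-thymidine incorporation by scintillation counting. CC50 from five concentrations; highest non-cytotoxic concentration also noted.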

[2] = system: Trypanosoma cruzi; assay: Antitrypanosomal activity against Trypanosoma cruzi Y […] trypomastigotes isolated from infected LLC-MK2 cells assessed as parasite viability after 24 hrs by neubauer chamber analysis; type: functional; conditions: LLC-MK2, 24 h
Method in brief: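 Y strain (TcII) […] trypomastigotes taken from supernatant of infected LLC-MK2 cells, seeded at 4 × 10⁵ cells/well in RPMI-1640. DMSO stocks serially diluted in RPMI. 24 h at 37 °C, 5% CO₂; viable parasites counted in a Neubauer chamber, % inhibition versus untreated cultures; CC50 by nonlinear regression, triplicates, experiment repeated, SD <10% of mean required.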

[3] = system: Trypanosoma cruzi; assay: Antitrypanosomal activity against Trypanosoma cruzi Dm28c epimastigotes assessed as inhibition of parasite proliferation after 5 days by hemocytometer analysis; type: functional, organism-based; conditions: 120 h
Method in brief: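 Dm28c epimastigotes kept in LIT medium with 10% FBS at 26 °C, seeded at 10⁶ cells/well. DMSO stocks serially diluted in LIT (1.23–100 […] as printed; final DMSO 1%), triplicate wells. 5 days at 26 °C, then viable parasites counted in a Neubauer chamber against untreated culture; IC50 from concentrations in triplicate, experiment repeated, only values with SD <10% of mean kept.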

[4] = system: Trypanosoma cruzi; assay: Antitrypanosomal activity against Trypanosoma cruzi trypomastigotes assessed as induction of apoptotic parasitic death at CC25 to CC100 after 24 hrs by Annexin V-FITC/propidium iodide staining based flow cytometry; type: functional, organism-based
[5] = Selectivity index, ratio of CC50 for BALB/c mouse splenocytes to CC50 for Trypanosoma cruzi Y trypomastigotes
Method in brief: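 Ratio of CC50 in BALB/c splenocytes (24 h ³H-thymidine incorporation) to CC50 in Y strain trypomastigotes (24 h Neubauer count of viable parasites).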

[6] = system: Trypanosoma cruzi; assay: Antitrypanosomal activity against Trypanosoma cruzi trypomastigotes assessed as induction of apoptotic parasitic death after 24 hrs by Annexin V-FITC/propidium iodide staining based flow cytometry; type: functional, organism-based
[7] = system: Trypanosoma cruzi; assay: Antitrypanosomal activity against Trypanosoma cruzi trypomastigotes assessed as necrotic cells at 1.1 uM after 24 hrs by Annexin V-FITC/propidium iodide staining based flow cytometry (reference value: 0.37%); type: functional
[8] = system: Trypanosoma cruzi; assay: Antitrypanosomal activity against Trypanosoma cruzi trypomastigotes assessed as early apoptotic cells at 1.1 uM after 24 hrs by Annexin V-FITC/propidium iodide staining based flow cytometry (reference value: 1.71%); type: functional
[9] = system: Trypanosoma cruzi; assay: Antitrypanosomal activity against Trypanosoma cruzi trypomastigotes assessed as late apoptotic cells at 1.1 uM after 24 hrs by Annexin V-FITC/propidium iodide staining based flow cytometry (reference value: 0.8%); type: functional
[10] = system: Trypanosoma cruzi; assay: Antitrypanosomal activity against Trypanosoma cruzi trypomastigotes assessed as necrotic cells at 0.25 uM after 24 hrs by Annexin V-FITC/propidium iodide staining based flow cytometry (reference value: 0.37%); type: functional
[11] = system: Trypanosoma cruzi; assay: Antitrypanosomal activity against Trypanosoma cruzi trypomastigotes assessed as early apoptotic cells at 0.25 uM after 24 hrs by Annexin V-FITC/propidium iodide staining based flow cytometry (reference value: 1.71%); type: functional
[12] = system: Trypanosoma cruzi; assay: Antitrypanosomal activity against Trypanosoma cruzi trypomastigotes assessed as late apoptotic cells at 0.25 uM after 24 hrs by Annexin V-FITC/propidium iodide staining based flow cytometry (reference value: 0.8%); type: functional
[13] = molecular target: Cruzipain (Trypanosoma cruzi) (UniProt P25779); assay: Inhibition of Trypanosomal cruzi recombinant cruzain assessed as substrate cleavage using Z-Phe-Arg-AMC as substrate at 50 uM preincubated for 10 mins measured for 5 mins by flow cytometry; conditions: in the assay text read “by fluorescence assay” for “by flow cytometry”
Sequence of Cruzipain (Trypanosoma cruzi) (P25779 123-467 limits assumed): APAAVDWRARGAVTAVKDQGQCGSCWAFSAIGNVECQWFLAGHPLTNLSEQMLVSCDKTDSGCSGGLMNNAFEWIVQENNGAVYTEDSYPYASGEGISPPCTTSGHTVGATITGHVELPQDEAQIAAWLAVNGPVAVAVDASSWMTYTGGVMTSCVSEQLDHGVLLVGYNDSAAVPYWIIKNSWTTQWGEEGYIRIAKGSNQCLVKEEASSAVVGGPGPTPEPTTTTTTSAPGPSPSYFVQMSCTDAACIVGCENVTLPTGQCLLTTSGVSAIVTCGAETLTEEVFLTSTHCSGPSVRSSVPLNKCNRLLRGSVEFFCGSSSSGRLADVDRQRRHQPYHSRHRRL
Method in brief: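 Recombinant cruzain, final concentration 0.5 nM, in 0.1 M sodium acetate pH 5.5 with 1 mM β-mercaptoethanol and 0.01% Triton X-100. Substrate Z-FR-AMC at 2.5 (Km 1.0). Screened with no pre-incubation and after 10-min enzyme pre-incubation. Fluorescence read at ex 340/em 440 nm for 5 min, activity relative to DMSO control. Two independent experiments in triplicate.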

Row | Compound | MNTC at 24 h [1] | CC50 [2] | pIC50 [3] | further results
1 | C/C(=N\NC(N)=S)C(C)Oc1cccc(Cl)c1Cl (stereo not given) | 32.6 µM | 11.9 µM | 5.66 | –
2 | C/C(=N\NC(N)=S)C(C)Oc1ccc2ccccc2c1 (stereo not given) | 34.8 µM | 5.6 µM | 4.75 | –
3 | CC1CS(=O)(=O)CCN1/N=C/c1ccc([N+](=O)[O-])o1 (stereo not given) [NIFURTIMOX] | – | 2.7 µM | 5.24 | –
4 | C/C(=N\NC(N)=S)C(C)Oc1cccc(-c2ccccc2)c1 (stereo not given) | 31.9 µM | 1.3 µM | 5.66 | –
5 | C/C(=N\NC(N)=S)C(C)Oc1ccc(F)c(Cl)c1 (stereo not given) | 34.5 µM | 3.5 µM | – | –
6 | C/C(=N\NC(N)=S)C(C)Oc1ccc(C(C)(C)C)cc1 (stereo not given) | 17 µM | 1.4 µM | 5.34 | –
7 | C/C(=N\NC(N)=S)C(C)Oc1ccccc1Cl (stereo not given) | 36.8 µM | 1.5 µM | 4.99 | –
8 | C/C(=N\NC(N)=S)C(C)Oc1cccc(Cl)c1 (stereo not given) | 36.8 µM | 5.5 µM | 4.34 | Activity [4]: Active
9 | CC(=O)Nc1ccc(OC(C)/C(C)=N/NC(N)=S)cc1 (stereo not given) | > 340 µM | 1.4 µM | 4.15 | Activity [4]: Active; Selectivity Index [5]: 250; CC50 at 24 h [1]: 350 µM
10 | C/C(=N\NC(N)=S)C(C)Oc1ccc(Oc2ccccc2)cc1 (stereo not given) | 30.3 µM | 1.3 µM | – | –
11 | C/C(=N\NC(N)=S)C(C)Oc1ccccc1 (stereo not given) | 211 µM | 27.3 µM | 4.58 | –
12 | C/C(=N\NC(N)=S)C(C)Oc1ccc(Br)cc1 (stereo not given) | 31.6 µM | 3.9 µM | 4.70 | –
13 | C/C(=N\NC(N)=S)C(C)Oc1ccccc1-c1ccccc1 (stereo not given) | 31.9 µM | 1.1 µM | 5.66 | Activity [6]: Dose-dependent effect; Activity [7]: 4.62%; Activity [8]: 7.8%; Activity [9]: 6.2%; Activity [10]: 0.51%; Activity [11]: 1.22%; Activity [12]: 2.21%; Selectivity Index [5]: 45; CC50 at 24 h [1]: 50 µM
14 | C/C(=N\NC(N)=S)C(C)Oc1cccc(Br)c1 (stereo not given) | 31.6 µM | 4.5 µM | 5.24 | –
15 | C/C(=N\NC(N)=S)C(C)Oc1ccc(Cl)c(Cl)c1 (stereo not given) | 16.3 µM | 4.4 µM | 5.36 | –
16 | C/C(=N\NC(N)=S)C(C)Oc1ccc(C(C)C)cc1 (stereo not given) | 17.9 µM | 1.5 µM | 5.23 | –
17 | O=C(Cn1ccnc1[N+](=O)[O-])NCc1ccccc1 [BENZNIDAZOLE] | – | 6.2 µM | 4.31 | –
18 | COc1cccc(OC(C)/C(C)=N/NC(N)=S)c1 (stereo not given) | 37.4 µM | 6.2 µM | 5.17 | –
19 | C/C(=N\NC(N)=S)C(C)Oc1ccc(F)cc1 (stereo not given) | > 392 µM | 23.2 µM | 4.06 | –
20 | C/C(=N\NC(N)=S)C(C)Oc1ccc(I)cc1 (stereo not given) | 13.7 µM | 1.1 µM | 5.31 | –
21 | COc1ccc(OC(C)/C(C)=N/NC(N)=S)cc1 (stereo not given) | 93.5 µM | 26.8 µM | 4.56 | –
22 | C/C(=N\NC(N)=S)C(C)Oc1cccc2ccccc12 (stereo not given) | 34.8 µM | 1.5 µM | 5.31 | inhibition [13]: inactive
23 | C/C(=N\NC(N)=S)C(C)Oc1ccc(-c2ccccc2)cc1 (stereo not given) | 15.9 µM | 1.3 µM | 5.35 | inhibition [13]: inactive
24 | C/C(=N\NC(N)=S)C(C)Oc1ccc([N+](=O)[O-])cc1 (stereo not given) | 88.5 µM | 5.9 µM | 3.75 | inhibition [13]: inactive
25 | C/C(=N\NC(N)=S)C(C)Oc1ccc(Cl)cc1 (stereo not given) | 92 µM | 22.8 µM | 4.87 | –
26 | CCc1ccc(OC(C)/C(C)=N/NC(N)=S)cc1 (stereo not given) | 18.8 µM | 4.6 µM | 4.94 | –
